CTSL1 counter: Fasciola hepatica cathepsin L1 inhibitors, primary screen, counter-screen for PFM18AAP inhibitor project, biochemical, QFRET, fluorogenic peptide substrate. 300,000 tested, 0.49% active. recombinant F. hepatica cathepsin L1, Z-Leu-Arg-MCA fluorescence. inhibition, % at 5.96 µM;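 active means inhibition above the mean of all tested compounds plus 3 SD, set per screening campaign, cut at about 17% in these data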
PP5 primary: PP5 phosphatase inhibitors, primary screen, biochemical, fluorescence | Serine/threonine-protein phosphatase 5 (Homo sapiens), P53041 | purified PP5c, OMFP substrate fluorescence | AID 1987, 2009 | inhibition, % at 6.7 µM | 320,000 tested, 0.18% active;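 active means inhibition above the campaign's mean inhibition across all tested compounds plus 3 SD, cut at about 9.5% in these data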
Target sequence (P53041 whole entry, looked up): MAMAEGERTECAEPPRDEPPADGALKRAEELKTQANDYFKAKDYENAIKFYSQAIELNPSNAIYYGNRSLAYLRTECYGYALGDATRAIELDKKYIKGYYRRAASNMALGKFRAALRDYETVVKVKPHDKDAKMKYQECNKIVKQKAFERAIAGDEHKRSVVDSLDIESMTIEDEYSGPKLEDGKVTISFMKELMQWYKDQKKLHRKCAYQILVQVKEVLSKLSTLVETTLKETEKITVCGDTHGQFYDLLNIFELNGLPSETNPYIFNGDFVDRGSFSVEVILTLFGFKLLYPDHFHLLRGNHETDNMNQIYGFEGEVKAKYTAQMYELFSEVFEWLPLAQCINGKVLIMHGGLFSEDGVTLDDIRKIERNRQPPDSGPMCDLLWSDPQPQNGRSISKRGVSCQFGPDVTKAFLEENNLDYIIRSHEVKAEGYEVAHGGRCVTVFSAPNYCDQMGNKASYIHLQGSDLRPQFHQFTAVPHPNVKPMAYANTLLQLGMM
PP1 counter: PP1-alpha phosphatase inhibitors, primary screen, counter-screen for PP5 inhibitor project, biochemical, fluorescence, OMFP substrate, single point | Serine/threonine-protein phosphatase PP1-alpha catalytic subunit (Homo sapiens), P62136 | purified PP1alpha | inhibition, % at 6.7 µM | 320,000 tested, 0.9% active | AID 2235, 2010;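 active means inhibition above the mean inhibition of all tested compounds plus 3 SD, computed separately for each screening campaign, cut at about 15% in these data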
HCV core dimer: inhibitors of HCV core protein dimerization, primary screen, biochemical, TR-FRET, high-throughput. 300,000 tested, 0.33% active. AID 1899, 2009. inhibition, % at 5 µM. TR-FRET GST/Flag-core106 dimerization, 1536-well;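 active means inhibition above the mean of all tested compounds plus 3 SD, set per screening campaign, cut at about 45% in these data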
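Assay system: Tagged HCV core106 pair (GST and Flag) | Buffer or medium: KF-containing HEPES buffer, pH 7.45, DTT, CHAPS, BSA | Also added: Eu donor and XL665 acceptor anti-tag antibodies | Dosing: One concentration, 5 µM, in 0.5% DMSO | Timing: 4 h at 22.5 °C | Technique: TR-FRET 671 and 617 nm emission | Repeats: Singlicate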
Myeloid diff 2: induction of myeloid progenitor differentiation, primary screen, cell-based, flow cytometry, MLPCN library | 360,000 tested, 1% active | ER-HoxA9 myeloid progenitors, lysozyme-GFP differentiation | calls only at 10 µM | AID 624256, 2012;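 active means normalized GFP-positive differentiation at or above the plate's own cutoff, the solvent-only control mean plus 3 SD; inconclusive means no clear call, values can overlap the other calls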;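 further: cells exposed to compound for four days before flow analysis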
NadD block: inhibitors of S. aureus NadD, primary screen, biochemical, colorimetric, uHTS; Nicotinate-nucleotide adenylyltransferase NadD (Staphylococcus aureus N315); purified NadD enzyme, colorimetric absorbance read-out; inhibition, % at 20 µM; 360,000 tested, 0.78% active; AID 602399, 2012; in the data active means inhibition above about 26%
PP1 inh confirm: PP1 phosphatase inhibitors, confirmation, biochemical, fluorescence, OMFP substrate, triplicate | shares compounds with PP1 counter | purified PP1alpha | inhibition, % at 6.7 µM | 1,900 tested, 52% active | AID 2358, 2010;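 active means mean PP1 inhibition above a set limit taken from the earlier primary screen, cut at about 15% in these data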
PP5 counter: PP5 phosphatase inhibition by PP1 hits, confirmation, counter-screen for PP1 inhibitor project, biochemical, fluorescence, triplicate; shares compounds with PP1 counter; purified PP5c, OMFP fluorescence; inhibition, % at 6.7 µM; 1,900 tested, 4% active;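 active means mean PP5 inhibition over triplicate wells above about 9.5% taken from the earlier PP1 screen, limit read from the data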
Each line names hits and unclear results; the compound was inactive in the other large screens (follow-up assays come after a bar, where shown). Shown are actives, neighbours in structure and some others; about 3.1% of the full set was active somewhere.

CC(C)(O)CCC(C)(C)O	none (no result: CTSL1 counter, HCV core dimer)
CN(C)C(=N)c1n[nH]nc1SCc1ccc(Cl)c(Cl)c1	PP1 counter 25 | PP1 inh confirm inactive | PP5 counter inactive
O=C(O)C1Nc2c(Cl)cc(Cl)cc2C2C=CCC12 (stereo not given)	PP1 counter 24 | PP1 inh confirm inactive | PP5 counter inactive
O=C(CSCCOc1ccccc1)NCc1ccncc1	none
COc1ccc(NC(=O)CN2CCN(c3nc(-c4cccc(OC)c4)cs3)CC2)cc1	none
COc1ccc(CNC[C@@H](CCCCN(C)Cc2ccc(OC)cc2)N2C[C@H](c3ccccc3)N(CCc3ccc(Cl)c(Cl)c3)C(=O)C2=O)cc1	PP1 counter 39 | PP1 inh confirm inactive | PP5 counter inactive
O=C(Nc1ccon1)Nc1cc(Cl)ccc1Cl	none
O=C(CSc1nc2ccsc2c(=O)n1CC1CCC(C(=O)O)CC1)c1ccc(Cl)cc1 (stereo not given)	PP1 counter 20 | PP1 inh confirm inactive | PP5 counter inactive
O=C(Nc1ccccc1N1CCCC1)c1cccc(-c2cc3ccccc3oc2=O)c1	PP1 counter 18 | PP1 inh confirm 19 | PP5 counter inactive
CSc1cccc(NC(=O)c2cccc3cccnc23)c1	none
CC(=O)c1cccc(S(=O)(=O)N2CCCC(c3nc4c(nnn4Cc4ccc(C)cc4)c(=O)[nH]3)C2)c1 (stereo not given)	Myeloid diff 2 inconclusive
CC(Oc1ccccc1)C(=O)N=Nc1c(O)[nH]c2ccc(Br)cc12 (stereo not given)	PP1 counter 18 | PP1 inh confirm inactive | PP5 counter inactive
CCN(CC(=O)Nc1c(F)cccc1F)C(=O)/C=C/c1ccc2ccccc2n1	PP1 counter 21.7, HCV core dimer 75.2 | PP1 inh confirm inactive | PP5 counter inactive
Nc1ccc(S(=O)(=O)Nc2nccc(/C=C/c3ccc(Cl)cc3Cl)n2)cc1	PP1 counter 19 | PP1 inh confirm 21 | PP5 counter inactive
COc1ccc2[nH]c3c(c2c1)CCn1c-3nc2ccccc2c1=O	PP1 counter 26 | PP1 inh confirm 22 | PP5 counter inactive
CCN(CC)CCOC(=O)c1ccc(N/C=C(/C#N)c2nc(-c3cccc(OC)c3)cs2)cc1	PP1 counter 53.8 | PP1 inh confirm inactive | PP5 counter inactive
O=C(N/N=C/c1ccncc1)c1cc2ccccc2o1	none
COc1cc(CN(C2CCCCC2)S(=O)(=O)c2ccc(S(=O)(=O)N(C)C3CCCCC3)cc2)cc(OC)c1OC	PP1 counter 18.6 | PP1 inh confirm inactive | PP5 counter inactive
O=C(Nc1nc(-c2ccccn2)cs1)c1ccc2c(c1)OCCO2	PP1 counter 39 | PP1 inh confirm 43 | PP5 counter inactive
CC(=O)Nc1ccc(S(=O)(=O)N[C@@H](C)C(=O)NC2CCCc3ccccc32)cc1 (stereo not given in full)	none (no result: CTSL1 counter, PP5 primary, PP1 counter, HCV core dimer)
Cc1cccc(NC(=O)/C(=C/c2cccc([N+](=O)[O-])c2)NC(=O)c2cccs2)c1	PP1 counter 18 | PP1 inh confirm inactive | PP5 counter inactive
CCOc1ccc(C(=O)NC(C(=O)NCCc2ccc(OC(F)F)cc2)C(C)C)cc1 (stereo not given)	none
Cc1cc(=O)nc2c3ccccc3n(CC(=O)NCCC3=CCCCC3)n12	none
COc1cc(OC)c(OC)cc1CN1CCN(Cc2cccn2C)CC1	PP1 counter 18.2 | PP1 inh confirm inactive | PP5 counter inactive
COc1cccc(C(C(=O)NC2CCCC2)N2CCN(c3cc(C)ccc3C)CC2)c1OC (stereo not given)	none (no result: CTSL1 counter, PP5 primary, PP1 counter, HCV core dimer, NadD block)
CCOC(=O)C1=C(c2ccccc2)NC(=O)NC1c1cc(Cl)c(O)c(OC)c1 (stereo not given)	none
O=C(CSc1nc(O)cc(=O)[nH]1)N1c2ccccc2CCc2ccccc21	PP1 counter 28 | PP1 inh confirm inactive | PP5 counter inactive
CC1CC(=O)c2c(cc3c(-c4c(O)cc(O)c5c(O)c6c(cc45)OC(C)CC6=O)c(O)cc(O)c3c2O)O1 (stereo not given)	PP1 counter 70 | PP1 inh confirm 48 | PP5 counter inactive
Cc1ccc(S(=O)(=O)N2[C@@H](c3ccc(F)cc3)C(C(=O)O)=CC[C@H]2c2ccc(C(C)C)cc2)cc1	PP1 counter 19 | PP1 inh confirm inactive | PP5 counter inactive
O=C(CSc1cn(CCNC(=O)c2ccc3ccccc3c2)c2ccccc12)NCc1ccco1	PP1 counter 17.8 | PP1 inh confirm inactive | PP5 counter inactive
COc1nc(-c2ccccc2)ccc1-c1noc(COc2ccccc2)n1	PP1 counter 19 | PP1 inh confirm inactive | PP5 counter inactive
Cc1ccc(CNC(=O)C(c2ccccc2)c2ccccc2)cc1	none
O=C(O)C1=CC[C@@H](c2ccc(Cl)cc2)N(S(=O)(=O)c2ccc(Cl)cc2)[C@H]1c1cccc(Cl)c1	PP1 counter 23 | PP1 inh confirm inactive | PP5 counter inactive
COc1ccc(-c2cc3c(=O)n(CC(=O)NCCCN4CCN(Cc5ccccc5)CC4)ncn3n2)cc1	none
CC1=NN(c2ccccc2)C(=O)/C1=C/c1c(O)n(-c2ccc(F)c(Cl)c2)[nH]c1=O	PP5 primary 10, PP1 counter 18 (no result: Myeloid diff 2, NadD block) | PP1 inh confirm inactive | PP5 counter inactive
COc1cc(/C=N/NC(N)=S)cc(Br)c1OCc1ccccc1F	none
C=CCn1c(COc2ccccc2)nnc1SCc1ccc(C#N)cc1	none
Cc1nn(-c2ccccc2)c(Cl)c1/C=N/Nc1ccc(S(=O)(=O)Nc2ccccc2C(=O)O)cc1[N+](=O)[O-]	PP1 counter 20 | PP1 inh confirm inactive | PP5 counter inactive
CCOC(=O)c1ccc(N=c2scc(C)n2CC)cc1	none
COc1ccc(C(C(=O)NC2CCCCC2)N(Cc2ccco2)C(=O)c2ccccn2)c(OC)c1 (stereo not given)	none
O=C(COC(=O)c1cccnc1)Nc1cccc(Cl)c1	none
CN(C)c1ccc(N=Cc2ccco2)cc1	PP1 counter 18, Myeloid diff 2 active | PP1 inh confirm inactive | PP5 counter inactive
COC/C=C/C1=CC2=CC(=O)C(C)(OC(=O)c3cnc4ccccc4n3)C(=O)C2=CN1c1ccccc1 (stereo not given)	none (no result: Myeloid diff 2, NadD block)
CN1N=C(N)c2cn(C3OC(COP(=O)(O)O)C(O)C3O)c3ncnc1c23 (stereo not given)	none (no result: CTSL1 counter, PP5 primary, PP1 counter, HCV core dimer, Myeloid diff 2)
O=C(NCc1ccc(F)cc1F)[C@@H]1CCCN1C(=O)[C@@H]1CCCN1	none (no result: CTSL1 counter, PP5 primary, PP1 counter, HCV core dimer)
NC(=S)N/N=C/c1ccc(-c2ccccc2)o1	none

Screening results from PubChem.
